This is an account of results in ChEMBL document CHEMBL3351782, “Synthesis and biological evaluation of glaucocalyxin A derivatives as potential anticancer agents” (Eur J Med Chem, 2014).

Test [1] can be described thus: Antiproliferative activity against human SMMC7721 cells after 48 hrs by MTT assay. In kind it is functional, cell-based. As to conditions: SMMC-7721, 48 h. A digest of the protocol:
(§1)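 Cells were seeded at 3 × 10^3 per well and exposed 24 h later, while growing exponentially, to compounds at final concentrations of 1.25 to 40 for 48 h. MTT (5 mg/mL in PBS) was then added for 6 h. The medium was aspirated, the formazan dissolved in DMSO and absorbance read at 570 nm. Survival is relative to untreated cells; IC50 comes from triplicate wells in at least three independent experiments.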
On the technique in general: Formazan colour is commonly taken as a measure of viable cells.

Another test has as its system B16. The test can be described thus: Antiproliferative activity against mouse B16 cells after 48 hrs by MTT assay. In kind it is functional, cell-based. As to conditions: B16, 48 h. A digest of the protocol: as §1
Test [2] can be described thus: Antiproliferative activity against human SGC7901 cells after 48 hrs by MTT assay. The note with it: SGC-7901, 48 h. In kind it is functional, cell-based. The method in brief:
as §1

Another test has as its system A549. The test can be described thus: Antiproliferative activity against human A549 cells after 48 hrs by MTT assay. In kind it is functional, cell-based. As to conditions: A549, 48 h. The method in brief:
as §1

The subject of another test is KB. Description: Antiproliferative activity against human KB cells after 48 hrs by MTT assay. In kind it is functional, cell-based. A digest of the protocol:
as §1

The nature of test [3]: Antiproliferative activity against human HL60 cells after 48 hrs by MTT assay. In kind it is functional, cell-based. As to conditions: HL-60, 48 h. The method in brief:
as §1

Test [4] in a line: Antiproliferative activity against human HL7702 cells after 48 hrs by MTT assay. In kind it is cell-based. As to conditions: L02, 48 h. A digest of the protocol: as §1

For orientation: pIC50 means the negative decadic logarithm of the IC50, by convention in mol/L. High values mean a small IC50, low ones a large IC50.

SMILES strings stand for the structures. pIC50: −log10 of the molar value.

Consider `CC1(C)C(=O)CC[C@]2(C)[C@@H]1C[C@@H](O)[C@]13C(=O)C(CNc4ccccc4)[C@H](CC[C@@H]21)[C@H]3O` (stereo partly drawn), for which the pIC50 in test [1] was 4.32; with B16, 4.94; in test [2], 4.49; in the test on A549 it was 4.43; with KB it was 4.51; in test [3], 4.82.
As for `CC(=O)c1ccc(NCC2C(=O)[C@@]34[C@H](O)C[C@@H]5C(C)(C)C(=O)CC[C@@]5(C)[C@@H]3CC[C@@H]2[C@H]4O)cc1` (stereo partly drawn), the pIC50 is 4.58 in test [1]; 4.74 in the test on B16; 4.50 in test [2]; 4.66 in the test with A549; 4.90 with KB; 4.93 in test [3].
Turning to `CC1(C)C(=O)CC[C@]2(C)[C@@H]1C[C@@H](O)[C@]13C(=O)C(CNc4ccc(Br)cc4)[C@H](CC[C@@H]21)[C@H]3O` (stereo partly drawn), the negative logarithm of the IC50 (pIC50) in test [1] was 4.74; with B16, 4.96; in test [2], 4.60; with A549, 4.72; in the test on KB, 5.20; in test [3], 4.84.
`O=c1[nH]cc(F)c(=O)[nH]1` [FLUOROURACIL]: the pIC50 in test [1] is 4.17; in the test on B16, 4.75; in test [2], 4.22; with A549, 4.29; in the test with KB it was 4.27; in test [3], 4.57.
`Cc1cccc(NCC2C(=O)[C@@]34[C@H](O)C[C@@H]5C(C)(C)C(=O)CC[C@@]5(C)[C@@H]3CC[C@@H]2[C@H]4O)c1` (stereo partly drawn): the pIC50 in test [1] is 4.68; in the test on B16, 4.84; in test [2], 4.41; in the test with A549 it was 4.55; with KB it was 4.53; in test [3], 4.87.
For `Cc1ccccc1NCC1C(=O)[C@@]23[C@H](O)C[C@@H]4C(C)(C)C(=O)CC[C@@]4(C)[C@@H]2CC[C@@H]1[C@H]3O` (stereo partly drawn), the pIC50 in test [1] was 4.65; in the test on B16 it was 4.72; in test [2] it was 4.42; with A549, 4.61; with KB, 4.63; in test [3], 4.74.
For the compound `COc1ccc(NCC2C(=O)[C@@]34[C@H](O)C[C@@H]5C(C)(C)C(=O)CC[C@@]5(C)[C@@H]3CC[C@@H]2[C@H]4O)cc1` (stereo partly drawn), the negative-log IC50 (pIC50) is 4.74 in test [1]; 4.92 with B16; 4.65 in test [2]; 4.87 with A549; 5.19 in the test with KB; 5.24 in test [3].
Take `CC1(C)C(=O)CC[C@]2(C)[C@@H]1C[C@@H](O)[C@]13C(=O)C(CNc4ccc(F)cc4)[C@H](CC[C@@H]21)[C@H]3O` (stereo partly drawn): the negative-log IC50 (pIC50) in test [1] is 4.70; with B16 it was 4.89; in test [2] it was 4.47; with A549, 4.64; in the test with KB, 4.91; in test [3] it was 4.75.
Take `CC1(C)C(=O)CC[C@]2(C)[C@@H]1C[C@@H](O)[C@]13C(=O)C(CNc4cccc(C#N)c4)[C@H](CC[C@@H]21)[C@H]3O` (stereo partly drawn): the negative logarithm of the IC50 (pIC50) was 4.72 in test [1]; 4.74 in the test on B16; 4.61 in test [2]; 4.67 with A549; 5.09 in the test with KB; 4.63 in test [3].
Turning to `CC1(C)C(=O)CC[C@]2(C)[C@@H]1C[C@@H](O)[C@]13C(=O)C(CNc4ccc(S(=O)(=O)c5ccccc5)cc4)[C@H](CC[C@@H]21)[C@H]3O` (stereo partly drawn), the negative logarithm of the IC50 (pIC50) in test [1] is 4.85; in the test with B16 it was 4.98; in test [2], 4.81; with A549, 4.86; with KB, 5.25; in test [3] it was 4.82.
As for `CC1(C)C(=O)CC[C@]2(C)[C@@H]1C[C@@H](O)[C@]13C(=O)C(CNc4ccccc4F)[C@H](CC[C@@H]21)[C@H]3O` (stereo partly drawn), the negative-log IC50 (pIC50) in test [1] is 4.84; with B16 it was 5.02; in test [2], 4.61; with A549 it was 4.69; with KB, 4.95; in test [3], 4.81.
Take `CC1(C)C(=O)CC[C@]2(C)[C@@H]1C[C@@H](O)[C@]13C(=O)C(CNc4ccccc4Cl)[C@H](CC[C@@H]21)[C@H]3O` (stereo partly drawn): the pIC50 in test [1] is 4.49; in the test on B16 it was 4.78; in test [2], 4.54; in the test with A549, 4.67; in the test with KB, 4.96; in test [3], 4.64.
As to `CC1(C)C(=O)CC[C@]2(C)[C@@H]1C[C@@H](O)[C@]13C(=O)C(CNC4CCCCC4)[C@H](CC[C@@H]21)[C@H]3O` (stereo partly drawn), the negative-log IC50 (pIC50) is 4.82 in test [1]; 5.25 in the test on B16; 4.68 in test [2]; 4.95 in the test with A549; 4.95 in the test with KB; 5.03 in test [3]. In test [4], the pIC50 was 5.05.
As to `CC1(C)C(=O)CC[C@]2(C)[C@@H]1C[C@@H](O)[C@]13C(=O)C(CNc4ccc(Cl)cc4)[C@H](CC[C@@H]21)[C@H]3O` (stereo partly drawn), the pIC50 in test [1] was 4.85; in the test on B16, 5.03; in test [2], 4.67; with A549, 4.80; in the test on KB it was 5.18; in test [3] it was 4.85.
For `CC1(C)C(=O)CC[C@]2(C)[C@@H]1C[C@@H](O)[C@]13C(=O)C(CNc4ccccc4Br)[C@H](CC[C@@H]21)[C@H]3O` (stereo partly drawn), the pIC50 in test [1] was 4.55; with B16 it was 4.82; in test [2] it was 4.48; in the test on A549, 4.49; in the test with KB, 4.86; in test [3], 4.90.
For `CC1(C)C(=O)CC[C@]2(C)[C@@H]1C[C@@H](O)[C@]13C(=O)C(CNc4ccc(C(=O)O)cc4)[C@H](CC[C@@H]21)[C@H]3O` (stereo partly drawn), the pIC50 in test [1] was 4.78; in the test on B16 it was 5.17; in test [2] it was 4.65; in the test on A549, 4.93; in the test with KB, 5.21; in test [3], 4.98. In addition, the negative-log IC50 (pIC50) in test [4] was 4.45.
